Experimental data pooled from the literature.
Lines come from different studies, so protocols differ.
Organism: Staphylococcus aureus
Effect on: microbial growth

SMILES	method	strain	time	setting	MIC
Oc1ccc(Br)cc1-c1nc2ccccc2[nH]1	broth dilution	ATCC29213 MSSA			64 µg/mL
O=C(CCc1cc(O)c(O)c(O)c1)NCCCCCCCC[P+](c1ccccc1)(c1ccccc1)c1ccccc1.[Br-]	broth dilution	ATCC43300 MRSA	18 h		8 µg/mL
COc1cccc(OC)c1C(=O)N[C@@H]1C(=O)N2[C@@H]1SC(C)(C)[C@@H]2C(=O)O	broth dilution	ATCCBAA44			1020 µg/mL
O=C(Nc1ccc(F)c(F)c1)c1cc(Cl)ccc1O	broth dilution	ATCC29213			0.44 µg/mL
O=C1NC(=S)S/C1=C\c1c2ccccc2c(-c2ccc(N(c3ccccc3)c3ccccc3)cc2)c2ccccc12	broth dilution	ATCC6538			> 1000 µg/mL
C=CC1(C)CC(OC(=O)CSc2nc3ccccc3s2)C2(C)C(C)CCC3(CCC(=O)C32)C(C)C1O (stereo not drawn)					0.5 µg/mL
O=C(O)CN1C(=O)/C(=C/c2ccc(-c3ccc(N(c4ccccc4)c4ccccc4)cc3)cc2)NC1=S	broth dilution	ATCC25923			3.9 µg/mL
O=C1NN=C(N=Cc2ccccc2O)C1=NNn1c(-c2ccccc2)nc2ccccc2c1=O	broth dilution		24 h		111 µM
CNc1cccc2cc(C(=O)NCCc3cccc(C(=O)O)c3)c(=O)[nH]c12		ATCC29213			> 64 µg/mL
C[C@@H](Oc1cc(-n2cnc3ccc(CN4CCN(C)CC4)cc32)sc1C(N)=O)c1ccccc1C(F)(F)F		NCTC8325			> 30 µM
Cc1ccc2nc(-c3ccc([N+](=O)[O-])cc3)n(Cc3ccccc3)c2c1	broth dilution	ATCC29213 MSSA			8 µg/mL
CNC(=O)c1ccc(C)c(-n2c(C)cc(OCc3ccc(F)cc3F)c(Br)c2=O)c1		NCTC8325			> 30 µM
CCCCCC(=O)Oc1c(C)c(O)c(C(=O)/C=C/c2ccccc2)c(OC)c1C	broth dilution	ATCC25923			> 5000 µg/mL
C[S+]([O-])c1ccc(-c2nc(-c3ccc(F)cc3)c(-c3ccncc3)[nH]2)cc1 (stereo not drawn)		NCTC8325			> 30 µM
O=C(O)c1cn(C2CC2)c2cc(N3CCNCC3)c(F)cc2c1=O	broth dilution	ATCC11632	18 h		< 5 µg/mL
Cc1cc(Nc2nc(N[C@@H](C)c3ccc(F)cc3)c(C#N)cc2F)n[nH]1		NCTC8325			30 µM
CC[C@H]1OC(=O)[C@H](C)[C@@H](O[C@H]2C[C@@](C)(OC)[C@@H](O)[C@H](C)O2)[C@H](C)[C@@H](O[C@@H]2O[C@H](C)C[C@H](N(C)C)[C@H]2O)[C@](C)(O)C[C@@H](C)C(=O)[C@H](C)[C@@H](O)[C@]1(C)O		147		clinical isolate	37.5 µM
O=C(c1ccc(/C=C/c2n[nH]c3ccccc23)cc1)N1CCNCC1		NCTC8325			> 30 µM
CC(C)Oc1c(NC(=O)c2ccc(NC(=O)[C@H](CC(N)=O)NC(=O)c3ccc(NC(=O)c4ccc(C#N)c(F)c4)cc3)cc2)ccc(C(=O)Nc2ccc(C(=O)O)cc2)c1O		ATCC29213			2 µg/mL
Cn1cc(C2=C(c3ccc(Cl)cc3Cl)C(=O)NC2=O)c2ccccc21		NCTC8325			> 30 µM
NC[C@@H]1O[C@H](O[C@H]2[C@@H](O)[C@H](O[C@@H]3[C@@H](O)[C@H](N)C[C@H](N)[C@H]3O[C@H]3O[C@H](CN)[C@@H](O)[C@H](O)[C@H]3N)O[C@@H]2CO)[C@H](N)[C@@H](O)[C@@H]1O		USA300			5 µg/mL

SMILES	method	strain	time	setting	MIC
O=c1[nH]cc(F)c(=O)[nH]1	broth dilution		24 h		1 µg/mL
C/C=C(\C)c1cc(OC(=O)c2c(C)c(Cl)c(O)c(Cl)c2O)c(C)c(O)c1C(=O)O	broth dilution	CCARM3090			64 µg/mL
Cc1ccc(C)n1-c1ccc(-c2nnco2)cc1	broth dilution	ATCC11632	18 h		2 µg/mL
CC(C)Oc1c(NC(=O)c2ccc(NC(=O)[C@H](CC(N)=O)NC(=O)c3ccc(NC(=O)c4cc(=O)c(O)c[nH]4)cc3)cc2)ccc(C(=O)Nc2ccc(C(=O)O)cc2)c1O		ATCC29213			> 64 µg/mL
O=C1NC(=S)N/C1=C\c1ccc(-c2ccc(N(c3ccccc3)c3ccccc3)cc2)cc1	broth dilution	ATCC43300			> 1000 µg/mL
C/C=C(\C)c1cc(O)c(C)c(OC(=O)c2c(C)cc(O)c(Cl)c2O)c1	broth dilution	16162			8 µg/mL
CSc1ccc(-c2nc3ccc(C)cc3n2Cc2ccccc2)cc1	broth dilution	ATCC29213 MSSA			128 µg/mL
OCCn1cc(-c2cnc3nnn(Cc4ccc5ncccc5c4)c3n2)cn1		NCTC8325			> 30 µM
COc1ccc(-c2nc3ccc(C)cc3[nH]2)cc1OC	broth dilution	ATCC29213 MSSA			128 µg/mL
CC(C)COc1c(NC(=O)c2ccc(NC(=O)[C@H](CC(N)=O)NC(=O)c3ccc(NC(=O)c4ccc(C#N)cc4)cc3)cc2)ccc(C(=O)Nc2ccc(C(=O)O)cc2)c1O		ATCC29213			0.25 µg/mL
Cc1cnc(Nc2ccc(OCCN3CCCC3)cc2)nc1Nc1cccc(S(=O)(=O)NC(C)(C)C)c1		NCTC8325			> 30 µM
CC(=O)NC[C@H]1CN(c2ccc(N3CCOCC3)c(F)c2)C(=O)O1	broth dilution	MRSA NRS123 USA400		drug-resistant strain	2 µg/mL
O=C(O)c1cn(C2CC2)c2cc(N3CCNCC3)c(F)cc2c1=O					1.6 µg/mL
Cc1ccc2nc(-c3cccnc3)[nH]c2c1	broth dilution	ATCC29213 MSSA			64 µg/mL
O=C(C[n+]1cc(-c2ccc(Cl)cc2)n2c1CCC2)Nc1ccc(Cl)c(Cl)c1					4 µg/mL
C/C=C(\C)c1cc(O)c(C)c(OC(=O)c2c(C)c(Cl)c(O)c(Cl)c2O)c1	broth dilution	CCARM3090			4 µg/mL
C=CCn1c(-c2ccc(OC)c(OC)c2)nc2ccccc21	broth dilution	ATCC29213 MSSA			128 µg/mL
CC(C)Oc1c(NC(=O)c2ccc(NC(=O)[C@H](CC(N)=O)NC(=O)c3ccc(NC(=O)Cc4ccc(C#N)cc4)cc3)cc2)ccc(C(=O)Nc2ccc(C(=O)O)cc2)c1O		ATCC29213			> 64 µg/mL
CSc1nc(C)c(Cl)c(O)n1					> 128 µg/mL
CC(C)Oc1c(NC(=O)c2ccc(NC(=O)[C@H](CC(N)=O)NC(=O)c3cccc(-c4cccc(C#N)c4)c3)cc2)ccc(C(=O)Nc2ccc(C(=O)O)cc2)c1O		ATCC29213			> 64 µg/mL
Cc1c(CN(C)C(=O)/C=C/c2cnc3c(c2)CC(CCN)C(=O)N3)oc2ccccc12.Cl (stereo not drawn)	broth dilution	ATCC29213			0.125 µg/mL
